# Data published in PubChem BioAssay AID1257 (The Scripps Research Institute Molecular Screening Center, 2008).
# The other results are listed elsewhere or left out. A number with no mark means an inactive call. Activity calls are given as the source filed them.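 How the source made its calls: active means mean inhibition of triplicate wells above the hit cutoff set in the primary screen (cut at about 17% in these data); inactive means the rest.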
# Target: Neuropeptide Y receptor type 2 (Homo sapiens) (UniProt P49146)
# Assay: blockers of human NPY-Y2 signalling – HEK293-CNG cells, membrane potential fluorescence, triplicate, confirmation (AID 1257);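 further: 0% = DMSO with NPY challenge and 100% = BIIE0246 high control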
# Details: HEK293 NPY-Y2 CNG channel, at 2.8 µM, stronger effect = higher value
# Outline: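 Material: HEK293 cells expressing NPY-Y2 receptor and CNG channel; Control set: BIIE0246 as high control, DMSO as low control; Measured by: membrane potential dye fluorescence; Also added: NPY 8 nM plus isoproterenol 1 µM, Ro 20-1724 25 µM; Doses: single nominal compound dose of 2.8 µM; Times: 60 min NPY incubation, room temperature.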
# Sequence of Neuropeptide Y receptor type 2 (Homo sapiens) (P49146 whole entry, looked up): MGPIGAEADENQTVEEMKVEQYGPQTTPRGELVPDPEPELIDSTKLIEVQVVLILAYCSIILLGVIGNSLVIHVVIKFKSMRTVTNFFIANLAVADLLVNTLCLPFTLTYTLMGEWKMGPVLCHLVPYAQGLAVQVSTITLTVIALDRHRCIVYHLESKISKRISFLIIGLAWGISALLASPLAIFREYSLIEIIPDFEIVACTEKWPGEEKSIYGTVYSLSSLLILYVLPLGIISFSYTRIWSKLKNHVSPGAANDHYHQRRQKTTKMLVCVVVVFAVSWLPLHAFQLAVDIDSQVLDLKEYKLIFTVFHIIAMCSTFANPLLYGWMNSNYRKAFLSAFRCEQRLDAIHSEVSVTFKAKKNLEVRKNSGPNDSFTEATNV
row,Compound,inhibition
1,Cc1ccc(S(=O)(=O)N(Cc2ccc(Cl)cc2)c2ccccc2C(=O)NCc2cccnc2)cc1,21.4% (active)
2,Cc1ccccc1OC(=O)Cn1c(C(F)(F)F)nc2ccccc21,3.55%
3,Cc1ccc(CCC(=O)Nc2ncc(Cc3cc(Cl)ccc3Cl)s2)o1,28.3% (active)
4,O=C1CC(c2cccc(Cl)c2)CC(O)=C1C=Nc1ccccc1 (stereo not drawn),16.5%
5,COc1ccc(-c2nc3ccccc3n2CCC(C)C)cc1OC,7.79%
6,Cc1cc(C(=O)OCC(=O)N2c3ccccc3NC(=O)C2(C)C)c(C)n1-c1ccccc1,17.1%
7,O=C(CC(O)(C(F)(F)F)C(F)(F)F)Nc1ccc(Cl)c(Cl)c1,8.21%
8,COC(=O)c1ccc(CSc2nc3cc(Cl)ccc3o2)cc1,12.9%
9,COc1cccc(-c2ccc(C#N)c(SCC(=O)NCCc3ccc(Cl)cc3)n2)c1,23.6% (active)
10,Cc1ccccc1N1CCN(CCCOc2ccc3c(C)cc(=O)oc3c2)CC1,21.9% (active)
11,O=C(Nc1nnc(SCc2c(Cl)cccc2Cl)s1)C1CCCO1 (stereo not drawn),15.9%
12,CN(C)Cc1ccc(F)cc1Sc1cc(Cl)ccc1Cl,9.81%
13,CC12CN(Cc3ccccc3)CC(C)(CN(Cc3ccccc3)C1)C2=NO,10.7%
14,CCCCC(O)(CCCC)C(=O)NN(C(=O)CCl)c1ccccc1,6.12%
15,CCCc1nc(SCC(=O)Nc2ccccc2OC)c2c(=O)n(C)c(=O)n(C)c2n1,9.29%
16,COc1ccc(/C(N)=N/OC(=O)CCCc2ccccc2)cc1,8.36%
17,CCOc1ccc(S(=O)(=O)N/N=C(\C)c2ccc(Cl)c(Cl)c2Cl)cc1,16%
18,O=C(Oc1ccccc1)Oc1ccc2c(c1)oc(=O)c1ccccc12,6.38%
